Source: ChEMBL document CHEMBL1125433, “Exploration of N-phosphonoalkyl-, N-phosphonoalkenyl-, and N-(phosphonoalkyl)phenyl-spaced alpha-amino acids as competitive N-methyl-D-aspartic acid antagonists” (J Med Chem, 1992)

Legend:
Glutamate NMDA receptor [1] = assay: Inhibitory activity evaluated by its ability to displace [3H]CPP from N-methyl-D-aspartate glutamate receptor in rat cortical membranes at 10E-4 concentration of the compound; assay type: cell membranes
Procedure, shortened: (§1)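 Rat forebrain crude synaptic membranes were pretreated with Triton X-100 and washed in 50 mM Tris-HCl pH 7.6. Membranes (200-400 µg protein/mL) were incubated with 10 nM [3H]CPP and test agent for 15 min at 23 °C, in triplicate. Pellets were collected by centrifugation and counted. Percent inhibition = (T−S)/T×100, where T and S are specific binding without and with test agent.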

Rattus norvegicus = species on record: Rattus norvegicus; assay: In vitro antagonist activity by its ability to inhibit glutamate-induced accumulation of [45Ca2+]- in cultured rat cortical neurons.; assay type: functional
Procedure, shortened: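 Cortical neurons came from E18 Sprague-Dawley rat fetuses and were used 14-16 days after plating. Cells were held in Mg-free HBSS with 1.4 mM CaCl2, pH 7.4, at 37 °C and 5% CO2. They were exposed for 30 min to 100 µM L-glutamate (final) plus 45Ca2+ (2 µCi/mL) with test agent, then washed with saline, lysed in water and beta-counted. Baseline uptake without glutamate was subtracted. IC50 came from at least four half-log concentrations, with at least six replicates each.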

[2] = target: T1, Glutamate NMDA receptor (Rattus norvegicus) (UniProt P35439+Q00959+Q00960+Q00961+Q62645+Q8VHN2+Q9R1M7); assay: Inhibitory activity evaluated by its ability to displace [3H]CPP from NMDA receptor in rat cortical membranes at 10E-4 concentration of the compound; assay type: cell membranes; procedure, shortened: as §1
Glutamate NMDA receptor [3] = assay: Inhibitory activity evaluated by its ability to displace [3H]CPP from N-methyl-D-aspartate glutamate receptor in rat cortical membranes at 10E-5 concentration of the compound; assay type: cell membranes; procedure, shortened: as §1
[4] = target: T1, Glutamate NMDA receptor (Rattus norvegicus); assay: Displacement of [3H]CPP from N-methyl-D-aspartate glutamate receptor of rat cortical membranes; assay type: cell membranes; set-up: concentration or dose not given beside the values; conditions: Membrane, concentration not given here
Procedure, shortened: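 Membranes were crude synaptic membranes from whole brain, minus cerebellum and brainstem, of male Long-Evans rats. They were treated with 0.01% Triton X-100 (37 °C, 30 min) and washed in 50 mM Tris-HCl pH 7.6. Membranes (200-400 µg protein/mL) were incubated with 10 nM [3H]CPP for 15 min at 23 °C, in triplicate. Bound ligand was separated by centrifugation and counted by scintillation. IC50 was fitted by nonlinear least squares from four or more concentrations.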

Glutamate NMDA receptor [5] = assay: Inhibitory activity evaluated by its ability to displace [3H]CPP from rat cortical membrane receptor at 10E-5 concentration of the compound
Procedure, shortened: (§2)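 Crude synaptic membranes from whole brain minus cerebellum and brainstem of male Long-Evans rats, treated with 0.01% Triton X-100 at 37 °C for 30 min and washed. Membranes (200-400 µg protein/mL) were incubated with 10 nM [3H]CPP in 50 mM Tris-HCl pH 7.6 for 15 min at 23 °C in triplicate. Bound ligand was separated by centrifugation and counted by liquid scintillation. Inhibition of specific binding was calculated as ((T−S)/T)×100.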

Glutamate NMDA receptor [6] = assay: Inhibitory activity evaluated by its ability to displace [3H]CPP from rat cortical membrane N-methyl-D-aspartate glutamate receptor at 10E-5 concentration of the compound; procedure, shortened: as §2

Row | IC50 (Rattus norvegicus) | inhibition [4] | SMILES | other results
1 | 144 µM | – | O=C(O)CNCCc1cccc(CP(=O)(O)O)c1 | IC50 (Glutamate NMDA receptor [1]): 13.7 µM
2 | 137 µM | – | N/C(=N\CC(=O)O)c1cccc(CP(=O)(O)O)c1 | IC50 (Glutamate NMDA receptor [3]): 18 µM
3 | – | 13% | O=C(O)CNc1cccc(/C=C/CP(=O)(O)O)c1 | –
4 | – | 48% | O=C(O)CNc1ccccc1CP(=O)(O)O | –
5 | – | 5% | O=C(O)CNc1cccc(CCCP(=O)(O)O)c1 | –
6 | – | 31% | CC(NCc1cccc(CP(=O)(O)O)c1)C(=O)O (stereo unspecified) | –
7 | 40 µM | – | O=C(O)CNCc1cccc(CP(=O)(O)O)c1 | IC50 (Glutamate NMDA receptor [5]): 2.4 µM
8 | – | 60% | O=C(O)CNCCSCP(=O)(O)O | –
9 | – | 27% | O=C(O)CNc1ccccc1P(=O)(O)O | –
10 | 2.4 µM | – | O=C(O)C1CN(CCCP(=O)(O)O)CCN1 (stereo unspecified) | –
11 | – | 0% | CC(C)C(NCc1cccc(CP(=O)(O)O)c1)C(=O)O (stereo unspecified) | –

Further lines, the molecule ahead of its results:

Row | SMILES | IC50 (Rattus norvegicus) | inhibition [4] | other results
12 | O=C(O)CNc1ccccc1CCP(=O)(O)O | – | – | inhibition [2]: 0%
13 | O=C(O)CNCc1ccc(CP(=O)(O)O)cc1 | 59 µM | – | IC50 (Glutamate NMDA receptor [5]): 2.3 µM
14 | O=C(O)CNC/C=C/CP(=O)(O)O | 16.7 µM | – | IC50 (Glutamate NMDA receptor [5]): 1 µM
15 | O=C(O)CNCc1cccc(P(=O)(O)O)c1 | – | – | inhibition [2]: 21%
16 | O=C(O)CNCC/C=C\P(=O)(O)O | 36 µM | – | IC50 (Glutamate NMDA receptor [6]): 2.25 µM
17 | O=C(O)CNCc1ccccc1CP(=O)(O)O | – | – | inhibition [2]: 21%
18 | O=C(O)CNc1ccccc1/C=C/P(=O)(O)O | – | 9% | –
19 | O=C(O)CNCCCP(=O)(O)O | – | 3% | –
20 | O=C(O)CNCCCCP(=O)(O)O | – | 17% | –
21 | O=C(O)CNCCP(=O)(O)O | – | 14% | –
22 | CC(NCc1ccccc1CP(=O)(O)O)C(=O)O (stereo unspecified) | – | 4% | –
23 | O=C(O)CNc1ccccc1C(=O)O | > 250 µM | – | –
24 | O=C(O)CNCC[S+]([O-])CP(=O)(O)O (stereo unspecified) | – | 4% | –
25 | CC(NC/C=C\CP(=O)(O)O)C(=O)O (stereo unspecified) | – | – | IC50 (Glutamate NMDA receptor [6]): 42.4 µM
26 | O=C(O)CNc1cccc(CCP(=O)(O)O)c1 | – | 0% | –
27 | O=C(O)C1CN(CP(=O)(O)O)CCN1 (stereo unspecified) | 5.2 µM | – | IC50 (Glutamate NMDA receptor [5]): 0.065 µM
28 | NC(CCCP(=O)(O)O)C(=O)O (stereo unspecified) | 6.1 µM | – | –
29 | NC(CCCCCP(=O)(O)O)C(=O)O (stereo unspecified) [AP-7] | 30 µM | – | –
